# Assay results: ChEMBL document CHEMBL4304819, “Natural product pectolinarigenin exhibits potent anti-metastatic activity in colorectal carcinoma cells in vitro and in vivo” (2019)
# Calls of active or inactive are those of the source. The calls are words filed in the database; no cut-off is given here.
# Columns and labels:
# HCT-116 [1] = assay: Induction of apoptosis in human HCT116 cells assessed as early apoptotic cells at 40 uM after 48 hrs by Annexin V-FITC/propidium iodide staining-based flow cytometric analysis (reference value: 1.23 %); assay type: functional
# In short: (§1)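 Cells (1–2 × 10^5 per well) seeded in six-well plates 24 h, treated at 0–40 μM for 24 h or 48 h, harvested, washed twice in cold PBS, stained with Annexin V-FITC/PI and analysed by flow cytometry; early (Annexin V only) and late (Annexin V and PI) apoptotic fractions quantified; three experiments.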
# HCT-116 [2] = assay: Antiproliferative activity against human HCT116 cells assessed as reduction in cell viability up to 40 uM by MTT assay; assay type: functional, cell-based; settings: TDE = time-dependent effect
# In short: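 Exponentially growing cells (2–6 × 10^3 per well) seeded in 96-well plates for 24 h, then exposed to 0, 2.5, 5, 10, 20, 40 µM for 24, 48 and 72 h. MTT (5 mg/mL stock) added 2–4 h at 37 °C; formazan dissolved in DMSO, absorbance at 570 nm. Three independent experiments.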
# CT26 [3] = assay: Antimetastatic activity against mouse CT26 cells allografted in Balb/c mouse assessed as reduction in splenomegaly at 25 to 50 mg/kg, ip administered daily for 14 days starting from 6 days post implantation; assay type: functional, organism-based
# In short: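 Female BALB/c mice (6–8 weeks) injected ip with 5 × 10^5 CT26 cells; from day 6, randomized (eight per group) to ip vehicle, 25 or 50 mg/kg once daily for 14 days. Abdominal circumference and body weight every 3 days; abdominal nodules counted by eye and weighed; spleens assessed; paraffin tumour sections immunostained (Ki-67, MMP-9, p-Stat3) with DAB detection.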
# HCT-116 [4] = assay: Induction of apoptosis in human HCT116 cells assessed increase in Bax/Bcl2 protein ratio up to 40 uM after 48 hrs by Western blot analysis; assay type: functional, cell-based
# In short: (§2)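 Cells treated 48 h at 0, 10, 20 and 40 μM, washed in cold PBS, lysed in RIPA; protein equalized by Lowry assay, resolved by SDS-PAGE, transferred to PVDF, blocked 1 h at 37 °C, primary antibody overnight at 4 °C, secondary 1 h, ECL detection, densitometry. β-actin loading control.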
# HCT-116 [5] = assay: Induction of apoptosis in human HCT116 cells assessed as increase in Bax protein expression up to 40 uM after 48 hrs by Western blot analysis; assay type: functional, cell-based; in short: as §2
# HCT-116 [6] = assay: Antimetastatic activity against human HCT116 assessed as inhibition of MMP-9 expression after 48 hrs by Western blot analysis; assay type: functional, cell-based; in short: as §2
# CT26 [7] = assay: Induction of apoptosis in mouse CT26 cells assessed as necrotic cells at 10 uM after 48 hrs by Annexin V-FITC/propidium iodide staining-based flow cytometric analysis (reference value: 1.80 %); assay type: functional
# In short: (§3)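 CT26 cells seeded at 1–2 × 10^5 per well in six-well plates for 24 h, then exposed to PEC (0–40 μM) for 24 or 48 h. Cells harvested, washed twice in cold PBS, stained with Annexin V-FITC/PI and read by flow cytometry. Early apoptotic = Annexin V+ only; late apoptotic = Annexin V+/PI+. Mean ± SD of three experiments.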
# HCT-116 [8] = assay: Induction of apoptosis in human HCT116 cells assessed as early apoptotic cells at 10 uM after 48 hrs by Annexin V-FITC/propidium iodide staining-based flow cytometric analysis (reference value: 1.23 %); assay type: functional; in short: as §1
# CT26 [9] = assay: Antimetastatic activity against mouse CT26 cells assessed as inhibition of MMP-9 expression after 48 hrs by Western blot analysis; assay type: functional, cell-based; in short: as §2
# CT26 [10] = assay: Induction of apoptosis in mouse CT26 cells assessed as increase in Bax/Bcl2 protein ratio up to 40 uM after 48 hrs by Western blot analysis; assay type: functional, cell-based
# In short: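 CT26 cells exposed 48 h to PEC at 0, 10, 20 and 40 μM, washed twice in cold PBS, lysed in RIPA. Protein measured by Lowry and equalized, run on SDS-PAGE, blotted to PVDF. Blocked 1 h at 37 °C, primary antibodies (Bax, Bcl-2, pro-caspase-3, cleaved caspase-3) overnight at 4 °C, secondary 1 h, ECL detection, densitometry.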
# CT26 [11] = assay: Induction of apoptosis in mouse CT26 cells assessed as late apoptotic cells at 40 uM after 48 hrs by Annexin V-FITC/propidium iodide staining-based flow cytometric analysis (reference value: 6.49 %); assay type: functional; in short: as §3
# HCT-116 [12] = assay: Induction of apoptosis in human HCT116 cells assessed as viable cells at 10 uM after 48 hrs by Annexin V-FITC/propidium iodide staining-based flow cytometric analysis (reference value: 86.7 %); assay type: functional; settings: HCT-116, 48 h, read-out: Activity; in short: as §1
smiles,measurement,setting,value
COc1ccc(-c2cc(=O)c3c(O)c(OC)c(O)cc3o2)cc1 [PECTOLINARIGENIN],Activity,HCT-116 [1],9.42%
same,inhibition,HCT-116 [2],Tde
same,Activity,CT26 [3],Active
same,Activity,HCT-116 [4],Active
same,Activity,HCT-116 [5],Active
same,inhibition,HCT-116 [6],Dose-dependent effect
same,Activity,CT26 [7],3.82%
same,Activity,HCT-116 [8],5.08%
same,inhibition,CT26 [9],Dose-dependent effect
same,Activity,CT26 [10],Active
same,Activity,CT26 [11],13.4%
same,viability at 10 µM,HCT-116 [12],85.1%
